In ChEMBL document CHEMBL1125403, “Hybrid cholecystokinin-A antagonists based on molecular modeling of lorglumide and L-364,718” (J Med Chem, 1992):

What was measured:
Assay type in all cases: cell membranes, Membrane
[1] = target: T1, Cholecystokinin receptor type A (Rattus norvegicus, UniProt P30551); assay: Compound was evaluated for its ability to inhibit [3H]L-364718 binding Cholecystokinin type A receptor in rat pancreas membranes
T1 sequence (P30551 whole entry): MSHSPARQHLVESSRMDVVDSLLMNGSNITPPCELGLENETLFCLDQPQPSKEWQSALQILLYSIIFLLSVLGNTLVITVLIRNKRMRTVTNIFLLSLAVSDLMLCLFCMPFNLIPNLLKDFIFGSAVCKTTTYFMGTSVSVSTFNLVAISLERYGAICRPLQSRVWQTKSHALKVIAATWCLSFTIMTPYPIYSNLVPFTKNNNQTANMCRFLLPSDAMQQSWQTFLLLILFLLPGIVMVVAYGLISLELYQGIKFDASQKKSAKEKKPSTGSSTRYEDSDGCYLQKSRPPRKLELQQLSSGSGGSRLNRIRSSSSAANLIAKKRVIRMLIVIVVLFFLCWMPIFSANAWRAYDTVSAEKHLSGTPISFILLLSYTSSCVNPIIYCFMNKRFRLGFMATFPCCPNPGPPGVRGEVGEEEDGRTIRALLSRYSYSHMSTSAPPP
Outline: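 Male Wistar rat pancreas membranes, homogenized in 10 mM Hepes pH 7.4/5 mM MgCl2/130 mM NaCl, stored at -80 °C. […] GF/B filtration, scintillation counting. Nonspecific binding with 10 μM lorglumide. IC50 from pseudo-Hill plots, Ki by Cheng-Prusoff. Mean ± SEM of three experiments.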

[2] = target: T1, Cholecystokinin receptor type A; assay: Inhibition of [3H]L-364718 binding to cholecystokinin type A receptor in rat pancreas membranes
Outline: (§1)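 Male Wistar rat pancreas membranes, homogenized in 10 mM Hepes pH 7.4/5 mM MgCl2/130 mM NaCl, stored at -80 °C. GF/B filtration, scintillation counting. Nonspecific binding with 10 μM lorglumide. IC50 from pseudo-Hill plots, Ki by Cheng-Prusoff. Mean ± SEM of three experiments.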

[3] = target: T1, Cholecystokinin receptor type A; assay: Displacement of [3H]L-364718 from Cholecystokinin type A receptor of rat pancreatic membranes; outline: as §1

SMILES	Ki [2] [nM]	Ki [3] [nM]	also measured
O=C(NCCC=C(c1ccccc1)c1ccccc1)c1cc2ccccc2[nH]1			Ki [1]: > 2000 nM
O=C(NCC=C(c1ccccc1)c1ccccc1)c1ccc(Cl)cc1	> 2000		
O=C(NC/C=C/c1ccccc1)Nc1ccc(Cl)cc1		> 4000	
CCCCCC(=CCNC(=O)Nc1ccc(Cl)cc1)CCCCC		200	
O=C(NCC=C(c1ccccc1)c1ccccc1)c1ccc(Cl)c(Cl)c1	400		
O=C(NCC=C(c1ccccc1)c1ccccc1)c1ccc2ccccc2c1	450		
O=C(NCC=C(c1ccccc1)c1ccccc1)c1cnc2ccccc2c1		> 2000	
O=C(NCC=C(c1ccccc1)c1ccccc1)c1ccnc2ccccc12		> 2000	
Cc1cccc(NC(=O)NCC=C(c2ccccc2)c2ccccc2)c1	800		
O=C(NCC=C(c1ccccc1)c1ccccc1)c1cccc2ccccc12	1000		
CCCCCN(CCCCC)C(=O)[C@@H](CCC(=O)O)NC(=O)c1ccc(Cl)c(Cl)c1	49		
O=C(NCC=C(c1ccccc1)c1ccccc1)c1cc2ccccc2[nH]1		340	
O=C(NCC=C(c1ccccc1)c1ccccc1)c1ccc2ccccc2n1		470	

More lines, main results first:

Ki [2] [nM]	Ki [3] [nM]	SMILES	also measured
	> 4000	COc1ccc(C(=CCNC(=O)c2cc3ccccc3[nH]2)c2ccc(OC)cc2)cc1	
> 4000		O=C(NCC=C1c2ccccc2CCc2ccccc21)Nc1ccc(Cl)cc1	
	> 2000	O=C(NCC=C(c1ccccc1)c1ccccc1)c1cc2cccc3c2n1CCC3	
90		O=C(NCC=C(c1ccccc1)c1ccccc1)Nc1ccc(Cl)cc1	
	400	O=C(NCCC=C(c1ccccc1)c1ccccc1)Nc1ccc(Cl)cc1	
